Reference: ChEMBL document CHEMBL1123857, “Pyridonecarboxylic acids as antibacterial agents. 9. Synthesis and antibacterial activity of 1-substituted 6-fluoro-1,4-dihydro-4-oxo-7-(4-pyridyl)-1,8-naphthyridine-3-carboxylic acids” (1987)
Converted amounts (≈) assume the structure as drawn.

How the values were obtained:
Escherichia coli [1] = experiment: Compound was tested in vitro for antibacterial activity against the microbial strain Escherichia coli NIHJ JC-2.; assay type: functional
Pseudomonas aeruginosa [2] = experiment: Compound was tested in vitro for antibacterial activity against the microbial strain Pseudomonas aeruginosa 12.; assay type: functional
Staphylococcus aureus [3] = experiment: Compound was tested in vitro for antibacterial activity against the microbial strain Staphylococcus aureus 209P JC-1.; assay type: functional
Mus musculus [4] = species on record: Mus musculus; experiment: Antibacterial activity (oral efficacy) against systemic infections due to Staphylococcus aureus 50774 microbial strains in mice was determined; assay type: functional
Outline: (§1)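 Male Std-ddY mice (20 ± 2 g), in groups of 10 or more, were infected with S. aureus 50774 (iv, 5×10^8 cells), E. coli P-5101 (ip, 9×10^6 cells) or P. aeruginosa 12 (ip, 4×10^3 cells). Compounds were suspended in 0.2% sodium (carboxymethyl)cellulose and dosed orally at 0 and 6 h postinfection. Survival was scored at 2 weeks for S. aureus and at 1 week for the others.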

Mus musculus [5] = experiment: Antibacterial activity against Escherichia coli P-5101 microbial strains in mice was determined expressed as ED50 (mg/kg); assay type: functional; outline: as §1
Mus musculus [6] = experiment: Antibacterial activity against Pseudomonas aeruginosa 12 microbial strains in mice was determined expressed as ED50 (mg/kg); assay type: functional; outline: as §1
Escherichia coli [7] = experiment: Antibacterial activity against Escherichia coli P-5101 microbial strains was determined expressed as MIC
Pseudomonas aeruginosa [8] = experiment: Antibacterial activity against Pseudomonas aeruginosa 12 microbial strains; was determined expressed as MIC
Staphylococcus aureus [9] = experiment: Antibacterial activity against Staphylococcus aureus 50774 microbial strains; was determined expressed as MIC
Pseudomonas aeruginosa [10] = experiment: Compound was tested in vitro for antibacterial activity against the microbial strainP. aeruginosa 12.; assay type: functional
Outline: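 MIC (µg/mL) was determined by twofold agar dilution on Mueller-Hinton agar at pH 7.4. Inocula were about 10⁶ CFU. Growth was read after 20 h incubation at 37 °C.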

Escherichia coli [11] = experiment: Antibacterial activity against Escherichia coli P-5101 microbial strains; was determined expressed as MIC
Staphylococcus aureus [12] = experiment: Antibacterial activity against Staphylococcus aureus 50774 microbial strains; was determined expressed as MIC; remark: listed apart in the source

| Compound | MIC (Escherichia coli [1]) [mg/L] | MIC (Pseudomonas aeruginosa [2]) [mg/L] | MIC (Staphylococcus aureus [3]) [mg/L] | ED50 (Mus musculus [4]) [mg/kg] | ED50 (Mus musculus [5]) [mg/kg] | ED50 (Mus musculus [6]) [mg/kg] | MIC (Escherichia coli [7]) [mg/L] | MIC (Pseudomonas aeruginosa [8]) [mg/L] | MIC (Staphylococcus aureus [9]) [mg/L] | MIC (Pseudomonas aeruginosa [10]) [mg/L] | MIC (Escherichia coli [11]) [mg/L] | MIC (Staphylococcus aureus [12]) [mg/L] |
| --- | --- | --- | --- | --- | --- | --- | --- | --- | --- | --- | --- | --- |
| C=Cn1cc(C(=O)O)c(=O)c2cc(F)c(-c3ccncc3)nc21 | 0.78 (≈ 2.51 µM) | 6.25 (≈ 20.1 µM) | 1.56 (≈ 5.01 µM) | – | – | – | – | – | – | – | – | – |
| O=C(O)c1cn(CCF)c2nc(N3CCNCC3)c(F)cc2c1=O | 0.2 (≈ 0.591 µM) | 0.78 (≈ 2.31 µM) | 0.39 (≈ 1.15 µM) | – | – | – | – | – | – | – | – | – |
| O=C(O)c1cn(C2CC2)c2nc(-c3ccncc3)c(F)cc2c1=O | 0.1 (≈ 0.307 µM) | 0.78 (≈ 2.4 µM) | 0.2 (≈ 0.615 µM) | 5.43 | 4.48 | 15 | 0.05 (≈ 0.154 µM) | 0.78 (≈ 2.4 µM) | 0.1 (≈ 0.307 µM) | – | – | – |
| CCn1cc(C(=O)O)c(=O)c2ccc(N3CCNCC3)nc21 | 6.25 (≈ 20.7 µM) | – | 12.5 (≈ 41.3 µM) | – | – | – | – | – | – | 12.5 (≈ 41.3 µM) | – | – |
| O=C(O)c1cn(CCF)c2nc(-c3ccncc3)c(F)cc2c1=O | 0.2 (≈ 0.604 µM) | 1.56 (≈ 4.71 µM) | 0.39 (≈ 1.18 µM) | 3.37 | 4.91 | 14.9 | 0.1 (≈ 0.302 µM) | 1.56 (≈ 4.71 µM) | 0.39 (≈ 1.18 µM) | – | – | – |
| C=Cn1cc(C(=O)O)c(=O)c2cc(F)c(N3CCNCC3)nc21 | 0.1 (≈ 0.314 µM) | 0.39 (≈ 1.23 µM) | 1.56 (≈ 4.9 µM) | – | – | – | – | – | – | – | – | – |
| O=C(O)c1cn(CCO)c2nc(-c3ccncc3)c(F)cc2c1=O | 1.56 (≈ 4.74 µM) | 50 (≈ 152 µM) | 50 (≈ 152 µM) | – | – | – | – | – | – | – | – | – |
| CCn1cc(C(=O)O)c(=O)c2ccc(-c3ccncc3)nc21 | 0.78 (≈ 2.64 µM) | 12.5 (≈ 42.3 µM) | 1.56 (≈ 5.28 µM) | – | – | – | – | – | – | – | – | – |
| CCn1cc(C(=O)O)c(=O)c2cc(F)c(-c3ccncc3)nc21 | 0.2 (≈ 0.638 µM) | 3.13 (≈ 9.99 µM) | 0.39 (≈ 1.24 µM) | – | – | – | – | – | – | – | – | – |
| CCn1cc(C(=O)O)c(=O)c2cc(F)c(N3CCNCC3)nc21 [ENOXACIN] | 0.2 (≈ 0.624 µM) | 0.78 (≈ 2.44 µM) | 0.78 (≈ 2.44 µM) | 10 | 1.9 | 9 | – | 0.78 (≈ 2.44 µM) | – | – | 0.1 (≈ 0.312 µM) | 0.78 (≈ 2.44 µM) |
| CCn1cc(C(=O)O)c(=O)c2ccc(-c3ccncc3)cc21 [ROSOXACIN] | 0.39 (≈ 1.33 µM) | 3.13 (≈ 10.6 µM) | 0.78 (≈ 2.65 µM) | 6.8 | 7.3 | 29.2 | 0.2 (≈ 0.68 µM) | 3.13 (≈ 10.6 µM) | 0.39 (≈ 1.33 µM) | – | – | – |
